TRPC4 agonist: activators of mouse TRPC4 channel; Q9QUQ5; HEK293 TRPC4beta/mu-opioid, Fluo4 calcium fluorescence; hits give high values; B-score at 10 µM; hit rate 0.49% among 310,000; AID 2237;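 active = B-score above 5 SD of library B-scores, and initial fluorescence ratio not above library mean plus 5 SD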;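 note: positive B-score marks a calcium rise read as TRPC4 activation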
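System – HEK293 cells stably co-expressing mouse TRPC4beta and mu-opioid receptor · Signal – Fluo4 calcium-sensitive dye fluorescence, kinetic, 1 Hz baseline · Benchmarks – buffer (low) and maximal DAMGO (high) · Read-out – B score of integrated fluorescence ratio per well · Incubation – dye loading 45 min room temperature, 110 s kinetic read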
TRPC6 inh: blocks the mouse TRPC6 cation channel; Q61143; HEK293-TRPC6, membrane potential dye, ACh-evoked depolarization; hits give low values; B-score at 10 µM; hit rate 1.1% among 310,000;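 active = B-score under library mean minus 3 SD, initial fluorescence not abnormally high, positive integrated signal ratio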;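 note: B-score derived from integrated fluorescence ratio over the kinetic read; more negative B-score means stronger inhibition of depolarization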
Kir21 block: Kir2.1 (mouse) channel inhibition; P35561; B-score at 10 µM; hit rate 0.85% among 310,000; AID 1672; HEK293-Kir2.1, FluxOR thallium flux fluorescence; hits give low values;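 active = fluorescence ratio B-score at or below minus 3 SD of library scores, with starting-brightness B-score within 2 SD, cut at about -4.2 in these data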;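 note: channel flux triggered by added potassium and thallium sulfate stimulus; B-score of peak minus minimum fluorescence over baseline after thallium stimulus; more negative B-score means stronger Kir2.1 block with less thallium influx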
Target sequence (P35561 whole entry, looked up): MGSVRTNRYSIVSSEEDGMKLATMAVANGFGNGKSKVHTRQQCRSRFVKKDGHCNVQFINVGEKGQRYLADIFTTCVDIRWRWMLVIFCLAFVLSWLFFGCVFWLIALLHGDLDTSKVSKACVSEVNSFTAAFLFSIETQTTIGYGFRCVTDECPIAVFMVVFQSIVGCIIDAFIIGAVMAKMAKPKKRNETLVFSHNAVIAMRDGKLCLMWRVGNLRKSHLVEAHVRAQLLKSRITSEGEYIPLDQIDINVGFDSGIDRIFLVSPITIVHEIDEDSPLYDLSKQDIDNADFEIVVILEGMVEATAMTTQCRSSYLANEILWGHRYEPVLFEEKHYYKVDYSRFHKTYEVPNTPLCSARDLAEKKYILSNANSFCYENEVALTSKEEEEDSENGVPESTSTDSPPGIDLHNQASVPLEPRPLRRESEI
TRPC4 inh: blocks the mouse TRPC4 cation channel; B-score at 10 µM; hit rate 0.39% among 300,000; AID 2247; HEK293 TRPC4beta/mu-opioid, DAMGO-evoked Fluo4 calcium flux; hits give low values;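 active = B-score over 3 SD under the library average, no early fluorescence shift, positive overall ratio signal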
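material = TRPC4beta/mu-opioid receptor HEK293 cell line | probe or stimulus = sequential submaximal and maximal DAMGO stimulation | compound dosing = one concentration per compound | measured by = Fluo4 Ca2+ flux fluorescence | evaluation = integrated fluorescence ratio relative to baseline, converted to per-well B score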
TRPC6 activator: activators of mouse TRPC6 channel; HEK293-TRPC6 membrane potential dye fluorescence; hits give high values; Q61143; hit rate 0.13% among 310,000; AID 2550; B-score at 10 µM;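 active = B-score of the integrated fluorescence ratio above library mean plus 3 SD, and starting fluorescence ratio within library mean plus 5 SD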;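 note: higher score means more depolarization so channel activation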
TRPC4 potent: allosteric potentiators of mouse TRPC4 channel | Q9QUQ5 | HEK293 TRPC4beta/mu-opioid, DAMGO EC20, Fluo-4 Ca2+ flux; hits give high values | B-score at 10 µM | hit rate 0.42% among 310,000 | AID 2227;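 active = B-score of calcium response area above 5 SD of library B-scores, with initial fluorescence ratio within 5 SD of library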
TRPC4 sel inh 2: second selectivity test of TRPC6 inhibitors: effect on mouse TRPC4 | inhibition, % at 10 µM | shares compounds with TRPC6 inh | hit rate 42% among 920 | HEK293 TRPC4/MOR, membrane potential dye fluorescence; channel activated by saturating DAMGO dose;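 active = compounds whose fluorescence signal differed from control wells by over 3 SD, either direction, in both duplicate plates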
TRPC4 spec: mouse TRPC4 off-target activity of TRPC6 inhibitors; HEK293 TRPC4/mu-opioid, membrane potential fluorescence; activity change, negative = inhibition, % at 10 µM; AID 2777; shares compounds with TRPC6 inh; hit rate 61% among 920;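 active = rise or fall in signal beyond 3 SD of buffer-only wells in both replicate plates, either sign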;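 note: integrated kinetic ratio of fluorescence range over baseline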
HEK293 MPD ctr 2-1: second check of TRPC6 inhibitor effects in parental HEK293 cells | hit rate 31% among 920 | shares compounds with TRPC6 inh | parental HEK293 membrane potential dye fluorescence; maximal acetylcholine challenge after compound addition | signal change vs control, % at 10 µM;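 active = membrane potential signal moving either way by over 3 SD of the maximum-effect control, in both duplicate plates, meaning non-specific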
HEK293 MPD ctr-1: checks TRPC6 inhibitor effects in parental HEK293 cells. shares compounds with TRPC6 inh. membrane potential signal change, % at 10 µM. hit rate 60% among 920. parental HEK293 membrane potential dye fluorescence. AID 2780;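 active = membrane potential signal shifting up or down by more than 3 SD of buffer-only wells, on both duplicate plates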
HEK293 MPD ctr-2: checks TRPC6 modulator effects in parental HEK293 cells; membrane potential dye fluorescence; shares compounds with TRPC6 inh; hit rate 51% among 2,400; membrane potential signal change, % at 10 µM;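 active = membrane potential signal moves up or down beyond 5 SD from buffer-only wells, on both duplicate plates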
HEK293 MPD ctr 2-2: second check of TRPC6 modulator effects in parental HEK293 cells; shares compounds with TRPC6 inh; membrane potential dye fluorescence; after compound, maximal acetylcholine stimulation; inhibition, % at 10 µM; hit rate 14% among 2,400;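 active = membrane potential signal drops by more than 5 SD from the mean control signal, in both duplicate plates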
TRPC4/MOR mod: tests whether TRPC6 modulators also affect mouse TRPC4; AID 488927; shares compounds with TRPC6 inh; hit rate 69% among 2,400; HEK293 TRPC4/mu-opioid, membrane potential fluorescence; percent change from control (negative = decrease, positive = increase), % at 10 µM;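 active = membrane potential signal moved up or down beyond 5 SD of buffer control wells, in both duplicate plates, actives on both sides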
TRPC4/MOR inh 2: second selectivity test of TRPC6 modulators against mouse TRPC4. shares compounds with TRPC6 inh. HEK293 TRPC4/mu-opioid, membrane potential dye fluorescence; stimulated with maximal-effect DAMGO. inhibition, % at 10 µM. hit rate 55% among 2,400;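 active = drop in membrane potential signal beyond 5 SD of the control wells in both duplicate plates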;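 note: TRPC4 counter screen for TRPC6 hits run under conditions tuned for TRPC6 not TRPC4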
TRPC6 block conf: confirmation of mouse TRPC6 inhibitors. shares compounds with TRPC6 inh. HEK293-TRPC6, membrane potential dye, ACh-evoked depolarization. inhibition, % at 10 µM. hit rate 43% among 3,300. AID 488960;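 active = fluorescence ratio falls more than 5 SD below the full-stimulation control mean, in both duplicate runs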;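 note: integrated fluorescence ratio of peak minus minimum over baseline after agonist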
TRPC6 act confirm: mouse TRPC6 activator confirmation | shares compounds with TRPC6 inh | HEK293-TRPC6 membrane potential dye fluorescence, FDSS | activation, % at 10 µM | hit rate 11% among 2,800 | AID 488961;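 active = ratio signal rise beyond 5 SD above unstimulated control wells' mean, seen in both duplicate runs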
Each line names hits and unclear results; the compound was inactive in the other large screens (follow-up assays come after a bar, where shown). Shown are actives, neighbours in structure and some others; about 2.9% of the full set was active somewhere.

S=C(NCCN(C1CCCCC1)C1CCCC1)Nc1cccc(Cl)c1	TRPC6 inh -6.1, Kir21 block -4.5 | HEK293 MPD ctr-2 95% | HEK293 MPD ctr 2-2 inactive | TRPC4/MOR mod 18% | TRPC4/MOR inh 2 70% | TRPC6 block conf 56%
CCN(CC)CCSc1nnc2c3cc(F)ccc3n(Cc3ccccc3)c2n1	TRPC6 inh -5.9 | HEK293 MPD ctr-2 -78% | HEK293 MPD ctr 2-2 inactive | TRPC4/MOR mod inactive | TRPC4/MOR inh 2 78% | TRPC6 block conf inactive | TRPC6 act confirm inactive
CC1CN(c2ccc([N+](=O)[O-])c(NCCOc3ccccc3)c2)CCN1 (centres undefined)	TRPC6 inh -7.3, Kir21 block -5.1 | TRPC4 sel inh 2 inactive | TRPC4 spec -11% | HEK293 MPD ctr 2-1 inactive | HEK293 MPD ctr-1 -142% | TRPC6 block conf inactive | TRPC6 act confirm inactive
COc1ccccc1N1N=C(c2ccc([N+](=O)[O-])cc2)CC1c1ccccc1 (centres undefined)	TRPC6 activator 12.6 | HEK293 MPD ctr-2 inactive | HEK293 MPD ctr 2-2 inactive | TRPC4/MOR mod 23.0% | TRPC4/MOR inh 2 inactive | TRPC6 block conf inactive | TRPC6 act confirm 44.5%
Nn1c(SC/C=C/c2ccccc2)nnc1-c1ccco1	none
O=C1Nc2cc(C(=O)NCCCN3CCOCC3)ccc2S/C1=C/c1cccc(Cl)c1	none
COc1ccc(CNN2CCCCC2C(=O)Nc2ccc(OC)c(OCC(C)C)c2)cc1OC (centres undefined)	none
CC1CCCCN1C(=O)CSc1nc2c(c(=O)n(C)c(=O)n2C)n1C (centres undefined)	none
CNCc1c(OCc2ccccc2F)ccc2ccccc12	none
CCN(CC)CCn1nc2c3c(cccc3c1=O)-c1ccccc1-2	TRPC6 inh -5.82 | HEK293 MPD ctr-2 -77.5% | HEK293 MPD ctr 2-2 inactive | TRPC4/MOR mod -17.5% | TRPC4/MOR inh 2 55.0% | TRPC6 block conf 39.5% | TRPC6 act confirm inactive
S=C(NCCC(c1ccccc1)c1ccccc1)Nc1cccc(Cl)c1	none
NCCCn1c(C(=O)c2ccc(Cl)cc2)c2ccc(C(F)(F)F)cc2[n+]1[O-]	TRPC6 inh -9.3 | TRPC4 sel inh 2 56% | TRPC4 spec -11% | HEK293 MPD ctr 2-1 inactive | HEK293 MPD ctr-1 -180% | TRPC6 block conf 67% | TRPC6 act confirm inactive
CCN(CC)CCN1c2ccccc2Sc2ccc3ccccc3c21	TRPC6 inh -5.95 | HEK293 MPD ctr-2 inactive | HEK293 MPD ctr 2-2 inactive | TRPC4/MOR mod inactive | TRPC4/MOR inh 2 inactive | TRPC6 block conf inactive | TRPC6 act confirm inactive
Cc1ccc2cc(CN(CCN3CCCC3)C(=O)Nc3ccccc3)c(=O)[nH]c2c1C	TRPC6 inh -5 | HEK293 MPD ctr-2 inactive | HEK293 MPD ctr 2-2 inactive | TRPC4/MOR mod inactive | TRPC4/MOR inh 2 54% | TRPC6 block conf 46% | TRPC6 act confirm inactive
O=C(CN1CCC(NC(=O)c2ccc(Br)cc2)CC1)NCc1cccs1	none
O=C(N/N=C\c1ccncc1)c1ccc(Cl)s1	none
CCN(CC)CCN1C(=O)Cn2c(C)c(C)c3cccc1c32	TRPC6 inh -8.4 | TRPC4 sel inh 2 50% | TRPC4 spec -17% | HEK293 MPD ctr 2-1 inactive | HEK293 MPD ctr-1 -254% | HEK293 MPD ctr-2 inactive | HEK293 MPD ctr 2-2 inactive | TRPC4/MOR mod -18% | TRPC4/MOR inh 2 61% | TRPC6 block conf 53% | TRPC6 act confirm inactive
Oc1ccc(Br)cc1/C=N/n1c(-c2ccccc2)n[nH]c1=S	none
NCCSc1c(-c2ccccc2)[nH]c2ccccc12	TRPC6 inh -5.28 | HEK293 MPD ctr-2 inactive | HEK293 MPD ctr 2-2 inactive | TRPC4/MOR mod inactive | TRPC4/MOR inh 2 57.0% | TRPC6 block conf 52.5% | TRPC6 act confirm inactive
CCn1nccc1C(=O)Nc1nc2ccccc2n1CCN1CCCCC1	TRPC6 inh -6.85 | TRPC4 sel inh 2 67.5% | TRPC4 spec -10.6% | HEK293 MPD ctr 2-1 inactive | HEK293 MPD ctr-1 inactive | TRPC6 block conf inactive | TRPC6 act confirm inactive
COc1cc(/C=C2/C(=O)N(c3ccc(Br)cc3)N=C2C)cc(OC)c1OC	TRPC6 inh -5.4 | HEK293 MPD ctr-2 inactive | HEK293 MPD ctr 2-2 inactive | TRPC4/MOR mod inactive | TRPC4/MOR inh 2 inactive | TRPC6 block conf inactive | TRPC6 act confirm inactive
CC(=O)c1ccc(NC(=O)c2cccs2)cc1	none
N#CCn1c(CCl)nc2ccccc2c1=O	none
COc1ccc(NC(=O)c2cnn(-c3ccccc3)c2C)c(OC)c1	none
CN(C)c1cc(-c2ccccc2)nc(N)n1	TRPC6 inh -6.5 | HEK293 MPD ctr-2 -72% | HEK293 MPD ctr 2-2 inactive | TRPC4/MOR mod -14% | TRPC4/MOR inh 2 51% | TRPC6 block conf inactive | TRPC6 act confirm inactive
Cc1ccccc1NCC(=O)N/N=C/c1c[nH]c2ccccc12	none

Screens deposited in PubChem BioAssay by Johns Hopkins Ion Channel Center.
